Measured values as given in ChEMBL document CHEMBL4325883, “Non-chelating p-phenylidene-linked bis-imidazoline analogs of known influenza virus endonuclease inhibitors: Synthesis and anti-influenza activity” (Eur J Med Chem, 2019).

Assays:
[1] = Selectivity index, ratio of CC50 for MDCK cells to IC50 for Influenza A virus (A/Puerto Rico/8/34(H1N1)) […] infected in MDCK cells; format: toxicity, cell-based; details: dog, read-out: Ratio CC50/IC50
Method in brief: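 SI computed as CC50/IC50. CC50 from the MTT assay on MDCK cells (24 h). IC50 is the concentration halving A/PR/8/34 (H1N1) titer in MDCK cells, measured by hemagglutination.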

[2] = Cytotoxicity against MDCK cells after 24 hrs by MTT assay; format: cell-based, Canis lupus familiaris; details: dog
Method in brief: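 MDCK cells grown 24 h at 36 °C, 5% CO2 to confluence. Threefold dilutions in MEM added for 24 h. Cells washed twice with saline, then MTT in MEM for 1 h at 36 °C. Formazan dissolved in DMSO, OD read at 540 nm. CC50 (50% cell death) from four-parameter logistic fit.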

Row | SMILES | selectivity ratio [1] | CC50 at 24 h [2] [µM]
1 | COc1ccc(N2CCN=C2c2ccc(C3=NCCN3c3ccc(OC)cc3)cc2)cc1 | 23 | 361
2 | Fc1ccc(N2CCN=C2c2ccc(C3=NCCN3c3ccc(F)cc3)cc2)cc1 | 12 | 144
3 | FC(F)(F)c1ccc(N2CCN=C2c2ccc(C3=NCCN3c3ccc(C(F)(F)F)cn3)cc2)nc1 | 4 | 455
4 | c1ccc(N2CCN=C2c2ccc(C3=NCCN3c3ccccc3)cc2)cc1 | > 11 | > 817
5 | c1cncc(N2CCN=C2c2ccc(C3=NCCN3c3cccnc3)cc2)c1 | > 12 | > 813
6 | c1ccc(N2CCN=C2c2ccc(C3=NCCN3c3ccccn3)cc2)nc1 | 4 | 127
7 | c1cnc(N2CCN=C2c2ccc(C3=NCCN3c3cnccn3)cc2)cn1 |  | > 809
8 | Clc1ccc(N2CCN=C2c2ccc(C3=NCCN3c3ccc(Cl)cc3)cc2)cc1 | 2 | 9
9 | c1ccc(N2CCN=C2c2ccc(C3=NCCN3)cc2)cc1 | > 34 | > 1030
10 | COc1ccc(N2CCN=C2c2ccc(C3=NCCN3)cc2)cc1 | 5 | 224
11 | Fc1ccc(N2CCN=C2c2ccc(C3=NCCN3)cc2)cc1 | > 15 | > 971
12 | CC(N)C12CC3CC(CC(C3)C1)C2 (stereo not drawn) [RIMANTADINE] | 6 | 62
